ChEMBL document CHEMBL1250424, “Design, synthesis and evaluation of 2-amino-4-m-bromoanilino-6-arylmethyl-7H-pyrrolo[2,3-d]pyrimidines as tyrosine kinase inhibitors and antiangiogenic agents” (Bioorg Med Chem, 2010)

How the values were obtained:
[1] = molecular target: Epidermal growth factor receptor (Homo sapiens, UniProt P00533); experiment: Inhibition of EGFR expressed in human A431 cells; assay type: cell-based, A-431
[2] = molecular target: Vascular endothelial growth factor receptor 2 (Homo sapiens, UniProt P35968); experiment: Inhibition of VEGFR2 expressed in human A431 cells; assay type: cell-based, A-431
Sequence of Vascular endothelial growth factor receptor 2 (P35968 whole entry): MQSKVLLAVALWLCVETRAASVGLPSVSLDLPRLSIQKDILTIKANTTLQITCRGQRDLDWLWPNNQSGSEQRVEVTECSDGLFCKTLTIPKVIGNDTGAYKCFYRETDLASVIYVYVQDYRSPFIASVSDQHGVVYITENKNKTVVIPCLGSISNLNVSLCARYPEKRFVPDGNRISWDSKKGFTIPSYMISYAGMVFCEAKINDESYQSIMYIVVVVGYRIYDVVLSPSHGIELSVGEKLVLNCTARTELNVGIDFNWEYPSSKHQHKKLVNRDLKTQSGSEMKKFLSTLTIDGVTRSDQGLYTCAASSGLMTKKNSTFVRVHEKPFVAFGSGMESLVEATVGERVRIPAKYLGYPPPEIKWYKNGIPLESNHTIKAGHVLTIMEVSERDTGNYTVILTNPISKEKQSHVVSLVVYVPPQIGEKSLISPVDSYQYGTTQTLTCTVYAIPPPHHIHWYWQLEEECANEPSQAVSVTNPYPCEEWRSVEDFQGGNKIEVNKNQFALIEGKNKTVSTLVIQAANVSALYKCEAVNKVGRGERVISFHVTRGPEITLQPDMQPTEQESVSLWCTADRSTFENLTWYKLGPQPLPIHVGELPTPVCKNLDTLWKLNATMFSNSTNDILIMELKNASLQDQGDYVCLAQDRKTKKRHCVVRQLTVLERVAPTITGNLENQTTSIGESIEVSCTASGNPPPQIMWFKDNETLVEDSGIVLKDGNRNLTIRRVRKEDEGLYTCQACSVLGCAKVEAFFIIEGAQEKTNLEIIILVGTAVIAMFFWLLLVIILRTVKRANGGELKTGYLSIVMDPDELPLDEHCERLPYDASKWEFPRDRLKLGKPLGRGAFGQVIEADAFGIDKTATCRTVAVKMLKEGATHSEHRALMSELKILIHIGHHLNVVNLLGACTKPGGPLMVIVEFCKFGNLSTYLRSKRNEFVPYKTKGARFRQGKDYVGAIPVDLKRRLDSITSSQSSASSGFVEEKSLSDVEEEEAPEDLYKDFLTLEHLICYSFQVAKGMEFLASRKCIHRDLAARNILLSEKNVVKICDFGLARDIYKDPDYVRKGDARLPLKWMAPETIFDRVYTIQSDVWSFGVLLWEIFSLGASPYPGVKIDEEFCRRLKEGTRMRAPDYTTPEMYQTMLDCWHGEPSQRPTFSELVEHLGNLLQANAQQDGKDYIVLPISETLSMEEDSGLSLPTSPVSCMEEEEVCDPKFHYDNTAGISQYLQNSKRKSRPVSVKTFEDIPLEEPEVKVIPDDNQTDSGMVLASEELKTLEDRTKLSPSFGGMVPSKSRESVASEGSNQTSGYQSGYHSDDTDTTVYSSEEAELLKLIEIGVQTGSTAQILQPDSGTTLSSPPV

[3] = molecular target: Platelet-derived growth factor receptor beta (Homo sapiens, UniProt P09619); experiment: Inhibition of PDGFRbeta expressed in human A431 cells; assay type: cell-based, A-431
Sequence of Platelet-derived growth factor receptor beta (P09619 whole entry): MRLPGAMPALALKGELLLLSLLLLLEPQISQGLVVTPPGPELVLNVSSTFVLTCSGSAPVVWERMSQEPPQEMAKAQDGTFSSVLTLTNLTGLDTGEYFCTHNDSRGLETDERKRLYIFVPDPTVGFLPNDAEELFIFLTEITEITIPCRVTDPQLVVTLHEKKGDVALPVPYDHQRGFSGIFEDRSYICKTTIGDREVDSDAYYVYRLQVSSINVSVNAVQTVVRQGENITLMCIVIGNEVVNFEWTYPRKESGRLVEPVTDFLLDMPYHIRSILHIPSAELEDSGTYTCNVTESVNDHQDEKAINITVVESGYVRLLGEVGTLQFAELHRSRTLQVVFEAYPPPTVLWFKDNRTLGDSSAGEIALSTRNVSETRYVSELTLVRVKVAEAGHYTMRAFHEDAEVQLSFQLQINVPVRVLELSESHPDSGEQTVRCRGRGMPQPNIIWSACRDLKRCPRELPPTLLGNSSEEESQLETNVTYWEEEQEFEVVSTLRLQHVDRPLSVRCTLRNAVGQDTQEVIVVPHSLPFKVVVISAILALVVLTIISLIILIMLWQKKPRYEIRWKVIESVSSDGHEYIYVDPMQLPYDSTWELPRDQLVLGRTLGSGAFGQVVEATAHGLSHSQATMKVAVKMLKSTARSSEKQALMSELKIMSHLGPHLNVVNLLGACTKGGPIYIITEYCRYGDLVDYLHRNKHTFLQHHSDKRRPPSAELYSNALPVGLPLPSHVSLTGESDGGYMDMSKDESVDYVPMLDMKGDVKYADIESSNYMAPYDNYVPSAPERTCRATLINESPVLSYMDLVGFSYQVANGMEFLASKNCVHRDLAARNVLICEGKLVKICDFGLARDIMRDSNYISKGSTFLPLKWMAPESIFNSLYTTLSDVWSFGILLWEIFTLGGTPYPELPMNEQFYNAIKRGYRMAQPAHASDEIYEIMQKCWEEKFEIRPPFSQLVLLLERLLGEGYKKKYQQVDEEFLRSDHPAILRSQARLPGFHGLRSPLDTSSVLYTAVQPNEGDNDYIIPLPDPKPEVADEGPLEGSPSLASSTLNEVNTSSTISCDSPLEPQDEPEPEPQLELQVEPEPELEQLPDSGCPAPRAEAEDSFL

A-431 = experiment: Cytotoxicity against human A431 cells; assay type: functional, cell-based
Procedure, shortened: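 Growth inhibition of A431 cells, which over-express EGFR, measured in culture. Cisplatin was run in each evaluation as the reference standard. Each assay was performed 2-3 times, with 4-5 replicates per assay.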

[4] = Antiangiogenic activity in fertilized chicken egg by CAM assay; assay type: functional, Gallus gallus

Sequence of Epidermal growth factor receptor (P00533 whole entry): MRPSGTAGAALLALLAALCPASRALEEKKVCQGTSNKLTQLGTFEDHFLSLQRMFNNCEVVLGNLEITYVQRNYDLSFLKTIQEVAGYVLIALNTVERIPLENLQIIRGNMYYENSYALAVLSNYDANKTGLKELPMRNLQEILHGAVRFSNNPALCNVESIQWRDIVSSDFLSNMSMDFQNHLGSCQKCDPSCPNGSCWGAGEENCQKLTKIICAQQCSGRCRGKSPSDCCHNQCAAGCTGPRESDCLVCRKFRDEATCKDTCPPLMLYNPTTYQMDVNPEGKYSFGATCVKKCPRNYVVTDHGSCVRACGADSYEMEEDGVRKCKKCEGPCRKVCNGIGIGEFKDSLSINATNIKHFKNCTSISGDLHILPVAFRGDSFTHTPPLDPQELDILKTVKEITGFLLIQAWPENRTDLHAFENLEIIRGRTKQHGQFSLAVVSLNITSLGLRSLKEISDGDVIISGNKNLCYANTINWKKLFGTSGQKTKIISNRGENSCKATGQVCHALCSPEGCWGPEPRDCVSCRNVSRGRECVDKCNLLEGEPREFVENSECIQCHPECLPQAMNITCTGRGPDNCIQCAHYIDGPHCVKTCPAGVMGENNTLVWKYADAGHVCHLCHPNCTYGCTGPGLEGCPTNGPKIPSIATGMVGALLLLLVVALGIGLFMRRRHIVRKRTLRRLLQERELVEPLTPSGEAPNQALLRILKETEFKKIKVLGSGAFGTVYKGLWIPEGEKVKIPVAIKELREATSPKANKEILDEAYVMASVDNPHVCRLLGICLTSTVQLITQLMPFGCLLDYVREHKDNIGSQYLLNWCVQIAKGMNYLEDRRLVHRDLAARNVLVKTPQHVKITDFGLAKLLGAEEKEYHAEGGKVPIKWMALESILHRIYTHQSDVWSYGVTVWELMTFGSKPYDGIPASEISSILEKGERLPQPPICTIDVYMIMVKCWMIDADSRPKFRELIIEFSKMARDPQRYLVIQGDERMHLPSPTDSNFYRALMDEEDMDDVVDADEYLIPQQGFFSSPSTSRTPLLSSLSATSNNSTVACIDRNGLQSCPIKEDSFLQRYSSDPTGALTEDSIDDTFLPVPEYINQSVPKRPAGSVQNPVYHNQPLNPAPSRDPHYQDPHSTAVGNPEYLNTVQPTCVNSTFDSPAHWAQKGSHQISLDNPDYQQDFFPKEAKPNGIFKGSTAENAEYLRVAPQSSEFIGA

CN(c1cccc(Br)c1)c1nc(N)nc2c1cc(Cc1ccccc1)n2C
IC50 [1]: 254 µM | IC50 [2]: > 200 µM | IC50 [3]: 71.7 µM | IC50 (A-431): 50.9 µM | IC50 [4]: 2.6 µM

Cc1ccccc1Cc1cc2c(Nc3cccc(Br)c3)nc(N)nc2[nH]1
IC50 [2]: 0.25 µM

Cc1ccccc1Cc1cc2c(N(C)c3cccc(Br)c3)nc(N)nc2n1C
IC50 [1]: 1.2 µM | IC50 [2]: > 200 µM | IC50 [3]: > 500 µM | IC50 (A-431): 226 µM | IC50 [4]: 1.6 µM

COc1ccc(OC)c(Cc2cc3c(Nc4cccc(Br)c4)nc(N)nc3[nH]2)c1
IC50 [2]: 0.62 µM | IC50 [4]: 1.32 µM

COc1ccc(OC)c(Cc2cc3c(N(C)c4cccc(Br)c4)nc(N)nc3[nH]2)c1
IC50 [1]: 144 µM | IC50 [2]: > 200 µM | IC50 [3]: 1.3 µM | IC50 (A-431): 197 µM | IC50 [4]: 0.83 µM

Cc1ccccc1Cc1cc2c(N(C)c3cccc(Br)c3)nc(N)nc2[nH]1
IC50 [1]: 31.2 µM | IC50 [2]: > 200 µM | IC50 [3]: 34.8 µM | IC50 (A-431): > 500 µM | IC50 [4]: 0.93 µM

Cn1c(Cc2ccccc2)cc2c(Nc3cccc(Br)c3)nc(N)nc21
IC50 [1]: > 200 µM | IC50 [2]: > 200 µM | IC50 [3]: 2.8 µM | IC50 (A-431): 27.9 µM | IC50 [4]: 6.22 µM

COc1ccc(OC)c(Cc2cc3c(N(C)c4cccc(Br)c4)nc(N)nc3n2C)c1
IC50 [1]: 0.5 µM | IC50 [2]: > 200 µM | IC50 [3]: > 500 µM | IC50 (A-431): 94.1 µM | IC50 [4]: 2.05 µM

COc1ccc(OC)c(Cc2cc3c(Nc4cccc(Br)c4)nc(N)nc3n2C)c1
IC50 [1]: > 200 µM | IC50 [2]: > 200 µM | IC50 [3]: 348 µM | IC50 (A-431): 35.6 µM | IC50 [4]: 3.3 µM

CN(c1cccc(Br)c1)c1nc(N)nc2[nH]c(Cc3ccccc3)cc12
IC50 [1]: 53.1 µM | IC50 [2]: 89.2 µM | IC50 [3]: > 500 µM | IC50 (A-431): 45.7 µM | IC50 [4]: 1.56 µM

Cc1ccccc1Cc1cc2c(Nc3cccc(Br)c3)nc(N)nc2n1C
IC50 [1]: 12.8 µM | IC50 [2]: 116 µM | IC50 [3]: > 500 µM | IC50 (A-431): 204 µM | IC50 [4]: 3 µM
